Measured values from ChEMBL document CHEMBL5120825, “The azulene scaffold from a medicinal chemist's perspective: Physicochemical and in vitro parameters relevant for drug discovery” (Eur J Med Chem, 2022).
Values after ≈ are worked out from the molar mass of the structure shown.

Legend:
[1] = Octanol-water partition coefficient, logD of the compound at pH 11 by HPLC analysis; format: physicochemical; conditions: read-out: logD
[2] = Photostability of the compound at pH 5.3 assessed as compound degradation administered as solution irradiated with sun light and measured after 7 days by HPLC analysis; format: physicochemical; conditions: time 7 day, read-out: Drug degradation
Summary of the method: (§1)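 Compound in solution was kept for 7 days under "mild" light-stress conditions, with no pH adjustment. The pH listed for each compound is the solution's own intrinsic pH. Result is % degradation of parent.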

[3] = Metabolic stability in human liver microsomes assessed as hepatic blood flow at 1 uM preincubated with compound followed by NADPH addition by LC-MS/MS analysis; format: ADME, Microsome; conditions: read-out: QH
[4] = Aqueous solubility of the compound at pH 2.2 incubated for 24 hrs under shaking condition by LC-UV analysis; format: physicochemical; conditions: aqueous medium
Summary of the method: (§2)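 The highest concentration tested was 250 μM, so results are capped at that level. Values are reported in µg/ml.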

[5] = Permeability of the compound at pH 7.4 by PAMPA assay; format: ADME; conditions: read-out: permeability
[6] = Stability of the compound at pH 7.4 assessed as half life measured after 24 hrs in presence of GSH by HPLC analysis; format: physicochemical; conditions: solution with GSH
[7] = Octanol-water partition coefficient, logD of the compound at pH 2 by HPLC analysis; format: physicochemical
[8] = Hydrolytic stability of the compound in aqueous HCl assessed as compound decomposition measured after 3 days by HPLC analysis; format: physicochemical; conditions: time 3 day, read-out: Drug degradation
Summary of the method: (§3)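 Compound was held for 3 days at 40 °C in 0.1 M HCl in water or in aqueous buffer at pH 7.4. Dissolution was confirmed by eye, and decomposition is reported as % loss of parent.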

[9] = Aqueous solubility of the compound at pH 6.8 incubated for 24 hrs under shaking condition by LC-UV analysis; format: physicochemical; conditions: aqueous medium; summary of the method: as §2
[10] = Photostability of the compound assessed as compound degradation administered as solid irradiated with sun light and measured after 7 days by HPLC analysis
[11] = Aqueous solubility of the compound at pH 4.5 incubated for 24 hrs under shaking condition by LC-UV analysis; format: physicochemical; conditions: aqueous medium; summary of the method: as §2
[12] = Lipophilicity, logP of the compound; format: physicochemical; conditions: octanol/water
[13] = Hydrolytic stability of the compound in aqueous buffer at pH 7.4 assessed as compound decomposition measured after 3 days by HPLC analysis; format: physicochemical; conditions: time 3 day, read-out: Drug degradation; summary of the method: as §3
[14] = target: Cytochrome P450 3A4 (Homo sapiens, UniProt P08684); experiment: Inhibition of CYP3A4 in human liver microsomes using midazolam as substrate preincubated with compound followed by NADPH addition by LC-MS/MS analysis; format: ADME, Microsome
Sequence of Cytochrome P450 3A4 (P08684 whole entry): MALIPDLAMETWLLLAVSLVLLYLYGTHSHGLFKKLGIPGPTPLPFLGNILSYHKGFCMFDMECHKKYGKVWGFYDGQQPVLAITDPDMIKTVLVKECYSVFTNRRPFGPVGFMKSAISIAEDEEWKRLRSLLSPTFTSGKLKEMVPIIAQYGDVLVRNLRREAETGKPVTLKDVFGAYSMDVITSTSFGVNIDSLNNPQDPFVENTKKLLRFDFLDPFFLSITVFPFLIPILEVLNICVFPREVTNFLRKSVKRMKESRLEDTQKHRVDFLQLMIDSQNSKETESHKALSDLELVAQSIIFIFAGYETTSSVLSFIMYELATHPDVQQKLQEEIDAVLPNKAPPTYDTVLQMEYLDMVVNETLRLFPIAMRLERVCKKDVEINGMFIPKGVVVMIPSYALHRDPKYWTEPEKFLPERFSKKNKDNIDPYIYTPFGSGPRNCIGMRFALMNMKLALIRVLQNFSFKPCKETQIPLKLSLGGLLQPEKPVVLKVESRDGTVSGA

[15] = target: T1, Cytochrome P450 2C8 (Homo sapiens, UniProt P10632); experiment: Inhibition of CYP2C8 in human liver microsomes using amodiaquine as substrate preincubated with compound followed by NADPH addition by LC-MS/MS analysis; format: ADME, Microsome
T1 sequence (P10632 whole entry): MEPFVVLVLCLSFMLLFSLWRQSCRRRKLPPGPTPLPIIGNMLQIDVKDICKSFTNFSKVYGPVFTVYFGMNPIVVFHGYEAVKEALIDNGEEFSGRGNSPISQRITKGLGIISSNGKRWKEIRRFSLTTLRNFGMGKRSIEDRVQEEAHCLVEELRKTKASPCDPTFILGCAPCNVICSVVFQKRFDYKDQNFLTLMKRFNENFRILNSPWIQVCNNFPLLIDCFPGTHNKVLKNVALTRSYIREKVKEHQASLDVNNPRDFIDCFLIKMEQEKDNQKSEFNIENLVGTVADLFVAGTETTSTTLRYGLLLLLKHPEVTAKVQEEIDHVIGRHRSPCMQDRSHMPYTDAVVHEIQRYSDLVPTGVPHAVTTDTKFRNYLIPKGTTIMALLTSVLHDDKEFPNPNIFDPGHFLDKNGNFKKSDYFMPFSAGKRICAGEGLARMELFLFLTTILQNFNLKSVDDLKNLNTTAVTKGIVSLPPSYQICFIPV

[16] = Photostability of the compound at pH 5.8 assessed as compound degradation administered as solution irradiated with sun light and measured after 7 days by HPLC analysis; format: physicochemical; conditions: time 7 day, read-out: Drug degradation; summary of the method: as §1
[17] = target: Cytochrome P450 2C19 (Homo sapiens, UniProt P33261); experiment: Inhibition of CYP2C19 in human liver microsomes using mephenytoin as substrate preincubated with compound followed by NADPH addition by LC-MS/MS analysis; format: ADME, Microsome
Sequence of Cytochrome P450 2C19 (P33261 whole entry): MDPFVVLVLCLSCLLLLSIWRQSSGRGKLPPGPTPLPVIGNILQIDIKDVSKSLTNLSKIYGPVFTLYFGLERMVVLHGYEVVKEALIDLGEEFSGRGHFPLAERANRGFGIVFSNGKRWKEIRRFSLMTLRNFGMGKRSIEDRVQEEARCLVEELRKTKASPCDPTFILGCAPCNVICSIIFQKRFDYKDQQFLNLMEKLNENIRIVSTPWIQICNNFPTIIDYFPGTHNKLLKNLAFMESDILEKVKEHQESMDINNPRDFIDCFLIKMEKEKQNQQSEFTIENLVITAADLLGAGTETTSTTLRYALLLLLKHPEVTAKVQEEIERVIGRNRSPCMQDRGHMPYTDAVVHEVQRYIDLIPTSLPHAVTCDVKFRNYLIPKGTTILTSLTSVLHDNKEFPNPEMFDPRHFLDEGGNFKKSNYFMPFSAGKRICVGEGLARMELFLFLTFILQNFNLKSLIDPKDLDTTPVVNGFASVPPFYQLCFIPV

[18] = target: Cytochrome P450 2D6 (Homo sapiens, UniProt P10635); experiment: Inhibition of CYP2D6 in human liver microsomes using dextromethorphan as substrate preincubated with compound followed by NADPH addition by LC-MS/MS analysis; format: ADME, Microsome
Sequence of Cytochrome P450 2D6 (P10635 whole entry): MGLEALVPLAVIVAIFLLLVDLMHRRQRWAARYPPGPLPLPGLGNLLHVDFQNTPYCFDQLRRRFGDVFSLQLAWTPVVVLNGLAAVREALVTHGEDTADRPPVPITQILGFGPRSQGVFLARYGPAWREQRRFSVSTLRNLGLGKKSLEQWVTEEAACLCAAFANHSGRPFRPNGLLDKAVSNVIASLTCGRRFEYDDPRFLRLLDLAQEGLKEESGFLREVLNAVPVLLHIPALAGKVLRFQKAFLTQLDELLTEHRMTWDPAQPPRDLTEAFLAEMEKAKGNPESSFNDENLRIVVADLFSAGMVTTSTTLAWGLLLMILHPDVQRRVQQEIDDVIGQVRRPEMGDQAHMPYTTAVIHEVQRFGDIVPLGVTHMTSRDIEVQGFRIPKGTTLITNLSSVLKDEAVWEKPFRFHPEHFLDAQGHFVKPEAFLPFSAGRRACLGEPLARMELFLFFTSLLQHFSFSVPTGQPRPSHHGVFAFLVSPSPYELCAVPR

[19] = target: Cytochrome P450 2C9 (Homo sapiens, UniProt P11712); experiment: Inhibition of CYP2C9 in human liver microsomes using diclofenac as substrate preincubated with compound followed by NADPH addition by LC-MS/MS analysis; format: ADME, Microsome
Sequence of Cytochrome P450 2C9 (P11712 whole entry): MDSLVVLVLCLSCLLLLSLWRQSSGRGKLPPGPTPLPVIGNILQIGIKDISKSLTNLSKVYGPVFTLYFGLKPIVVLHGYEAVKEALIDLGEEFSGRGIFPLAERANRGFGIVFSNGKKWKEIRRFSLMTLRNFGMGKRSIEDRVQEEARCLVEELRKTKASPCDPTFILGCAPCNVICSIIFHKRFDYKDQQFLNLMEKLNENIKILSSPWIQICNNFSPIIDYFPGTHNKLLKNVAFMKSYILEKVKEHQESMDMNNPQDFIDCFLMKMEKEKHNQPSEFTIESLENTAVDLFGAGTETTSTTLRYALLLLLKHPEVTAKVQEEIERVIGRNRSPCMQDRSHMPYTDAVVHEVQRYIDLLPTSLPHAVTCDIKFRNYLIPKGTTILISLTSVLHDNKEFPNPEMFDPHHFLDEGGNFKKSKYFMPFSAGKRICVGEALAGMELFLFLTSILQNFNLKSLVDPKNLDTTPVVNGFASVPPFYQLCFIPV

[20] = Dissociation constant, pKa of the compound by dip probe absorption spectroscopy; format: physicochemical
[21] = Photostability of the compound at pH 7.1 assessed as compound degradation administered as solution irradiated with sun light and measured after 7 days by HPLC analysis; format: physicochemical; conditions: time 7 day, read-out: Drug degradation; summary of the method: as §1
[22] = Photostability of the compound at pH 8.6 assessed as compound degradation administered as solution irradiated with sun light and measured after 7 days by HPLC analysis; format: physicochemical; conditions: time 7 day, read-out: Drug degradation; summary of the method: as §1
[23] = Cytotoxicity against human HepG2 cells assessed as cell growth inhibition incubated for 24 hrs by MTT assay; format: toxicity, cell-based
Summary of the method: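 HepG2 human hepatoma cells were exposed to compound at concentrations up to 400 µM and viability was read by MTT. The result is given in µM.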

[24] = Photostability of the compound assessed as compound degradation administered as aqueous solution irradiated with UV and measured after 24 hrs by HPLC analysis
[25] = Photostability of the compound at pH 4.0 assessed as compound degradation administered as solution irradiated with sun light and measured after 7 days by HPLC analysis; format: physicochemical; conditions: time 7 day, read-out: Drug degradation; summary of the method: as §1
[26] = Photostability of the compound at pH 8.7 assessed as compound degradation administered as solution irradiated with sun light and measured after 7 days by HPLC analysis; format: physicochemical; conditions: time 7 day, read-out: Drug degradation; summary of the method: as §1
[27] = Photostability of the compound at pH 4.1 assessed as compound degradation administered as solution irradiated with sun light and measured after 7 days by HPLC analysis; format: physicochemical; conditions: time 7 day, read-out: Drug degradation; summary of the method: as §1

Row | Structure (SMILES) | logD [1] | hepatic extraction ratio at 1 µM [3] | solubility thermodynamic at 24 h [4] [µg/mL] | Papp [5] [×10⁻⁶ cm/s] | half-life [6] [days] | logD ([7]; read-out: logD) | solubility thermodynamic at 24 h [9] [µg/mL] | degraded at 168 h [10] [%] | solubility thermodynamic at 24 h [11] [µg/mL] | logP ([12]; read-out: logP) | IC50 [14] [µM] | IC50 [15] [µM] | IC50 [17] [µM] | IC50 [18] [µM] | IC50 [19] [µM] | also measured
1 | CN(C)C(=O)Cc1ccc2cccc-2cc1 | 2.2 | 0.27 | > 44 | 8.7 | > 41.7 | 2.5 | > 43 | < 0.5 | > 45 | 2.2 |  |  |  |  |  | degraded at 168 h [2]: 12%; degraded at 72 h [8]: 2%; degraded at 72 h [13]: < 0.5%
2 | O=C(NCCO)c1ccc2ccc(C(=O)c3ccccc3)c-2cc1 | 2.2 | < 0.23 | 14 (≈ 43.8 µM) | 1.8 |  | 2.3 | 4 (≈ 12.5 µM) | < 0.5 | 6 (≈ 18.8 µM) | 2.2 | > 50 | > 50 | > 50 | > 50 | > 50 | degraded at 168 h [16]: < 0.5%
3 | C=CC(=O)N1C[C@H](Nc2ncnc3[nH]ccc23)CC[C@@H]1C [RITLECITINIB] |  |  |  |  | 1.33 |  |  |  |  |  |  |  |  |  |  | 
4 | O=C(O)c1c[nH]c2ccccc12 |  |  |  |  |  |  |  |  |  |  |  |  |  |  |  | pKa [20]: 5.29
5 | O=C(Cn1ccccc1=O)Nc1cc2cccccc-2c1 | 1.7 | < 0.23 | 4 (≈ 14.4 µM) | 3.7 | > 41.7 | 2 | 2 (≈ 7.19 µM) | < 0.5 | 2 (≈ 7.19 µM) | 1.7 |  |  |  |  |  | degraded at 168 h [21]: 85%; degraded at 72 h [8]: 3.5%; degraded at 72 h [13]: < 0.5%
6 | CN(C)C(=O)c1ccc2cccccc1-2 | 1.6 | 0.67 | > 43 | 7.6 | > 41.7 |  | > 40 | < 0.5 | > 44 |  | > 50 | > 50 | > 50 | > 50 | > 50 | degraded at 168 h [22]: 3%; logD [7]: 2.1; degraded at 72 h [8]: < 0.5%; EC50 at 24 h [23]: > 400 µM; degraded at 24 h [24]: 100%; logP [12]: 1.6; degraded at 72 h [13]: < 0.5%
7 | CN(C)C(=O)c1c[nH]c2ccccc12 | 0.4 | 0.25 | > 47 | 2.2 |  |  | > 44 |  | > 47 |  |  |  |  |  |  | logD [7]: 1.1; degraded at 24 h [24]: < 0.5%; logP [12]: 0.4
8 | O=C(O)c1ccc2cccc-2cc1 |  |  |  |  | > 41.7 |  |  | < 0.5 |  |  |  |  |  |  |  | degraded at 168 h [25]: < 0.5%; degraded at 72 h [8]: 1.5%; pKa [20]: 3.5; degraded at 72 h [13]: < 0.5%
9 | COCC(=O)Nc1cc2cccccc-2c1 |  |  |  |  |  |  |  |  |  |  | > 50 | > 50 | 22 | > 50 | > 50 | EC50 at 24 h [23]: > 400 µM
10 | c1cc2ccc(CN3CCCCC3)ccc-2c1 | > 5.5 | 0.75 | > 56 | 3.4 |  | 0.8 | 31 (≈ 138 µM) | < 0.5 |  | > 5.5 | > 50 | > 50 | 2.3 | 17 | > 50 | degraded at 168 h [26]: 3.5%
11 | O=C(O)c1ccc2ccc(C(=O)c3ccccc3)c-2cc1 |  |  |  |  | > 41.7 |  |  | < 0.5 |  |  | > 50 | > 50 | > 50 | > 50 | > 50 | degraded at 168 h [27]: < 0.5%; pKa [20]: 3.2
12 | O=C(O)c1ccc2c(C(=O)c3ccccc3)cc(C(=O)c3ccccc3)c-2cc1 |  |  |  |  |  |  |  |  |  |  | > 50 | 1.5 | > 50 | > 50 | 12 | 
13 | CN(C)C(=O)c1cn(C)c2ccccc12 | 1.3 | 0.55 | > 51 | 6.7 |  |  | > 51 |  | > 51 |  |  |  |  |  |  | logD [7]: 1.8; degraded at 24 h [24]: < 0.5%; logP [12]: 1.3
14 | COc1cccc(C(=O)c2ccc3ccc(C(=O)O)ccc2-3)c1 |  |  |  |  |  |  |  |  |  |  | > 50 | 22 | > 50 | > 50 | > 50 | 
15 | O=C(O)c1ccc2ccc(C(=O)c3ccc(C(F)(F)F)cc3)c-2cc1 |  |  |  |  |  |  |  |  |  |  | > 50 | 13 | > 50 | > 50 | > 50 | 
16 | CN(C)C(=O)c1cccc2ccccc12 | 1.8 | < 0.23 | > 47 | 8.3 |  |  | > 43 |  | > 50 |  |  |  |  |  |  | logD [7]: 2.2; degraded at 24 h [24]: < 0.5%; logP [12]: 1.8
17 | NC(=O)C1CCN(C(=O)c2ccc3cccccc2-3)CC1 | 0.6 | < 0.23 | > 71 | 0.5 |  |  | > 58 |  | > 57 |  | > 50 | > 50 | > 50 | > 50 | > 50 | logD [7]: 1.2; EC50 at 24 h [23]: > 400 µM; logP [12]: 0.6
18 | COC(=O)c1ccc2ccc(C(=O)N(C)C)c-2cc1 | 2.1 |  | > 64 | 7.4 | > 41.7 | 2.3 | > 64 |  | 50 (≈ 194 µM) | 2.1 |  |  |  |  |  | 
19 | O=C(O)c1ccc2cccccc1-2 |  |  |  |  |  |  |  |  |  |  |  |  |  |  |  | pKa [20]: 5.1
20 | Cn1cc(C(=O)c2ccccc2)c2cc(C(=O)NCCO)ccc21 | 1.6 | < 0.23 | 53 (≈ 164 µM) | 0.5 |  | 1.6 | 45 (≈ 140 µM) |  | 66 (≈ 205 µM) | 1.3 |  |  |  |  |  | 
21 | Cn1cc(C(=O)c2ccccc2)c2cc(C(=O)NCCc3cnc[nH]3)ccc21 | 1.5 | 0.23 | 84 (≈ 226 µM) | 0.1 |  | 0.9 | 72 (≈ 193 µM) |  | 107 (≈ 287 µM) | 1.5 |  |  |  |  |  | 
